Measurements taken from ChEMBL document CHEMBL1177711, “Novel quinolizidinyl derivatives as antiarrhythmic agents: 2. Further investigation” (J Med Chem, 2010).
Calls of active or inactive are those of the source. The rule behind the calls is not given here.

Organism: Cavia porcellus
Assay: Agonist activity at muscarinic M2 receptor in guinea pig left atrium assessed as negative ionotropic activity in presence of carbachol
Assay type: functional, tissue-based
Details: Cardiac atrium

| Compound | inhibition |
| --- | --- |
| C[N+](C)(C)CCOC(N)=O | inactive |

Test system: Aorta
Assay: Vasorelaxant activity in potassium depolarized guinea pig aortic strip assessed as inhibition of calcium-induced contraction at 50 uM
Assay type: functional
Details: Cavia porcellus

| Compound | inhibition at 50 µM [%] |
| --- | --- |
| CCN(CC)CC(=O)Nc1c(C)cccc1C [LIDOCAINE] | 14 |

Test system: not listed separately
Assay: Negative chronotropic activity against potassium-induced contraction in guinea pig left atrium assessed as decrease atrial rate at 0.5 uM relative to control
Assay type: functional, Cavia porcellus, Cardiac atrium
Set-up: scale not given: the % may be the effect or the level left
Details: not given

| Compound | Activity [%] |
| --- | --- |
| CC(=O)Nc1ccc(C(=O)NC[C@@H]2CCCN3CCCC[C@H]23)cc1 | 14 |
| Cc1cc(C(=O)c2ccccc2)cc(C)c1NC(=O)C[C@@H]1CCCN2CCCC[C@H]12 | 70 |

Test system: not listed separately
Assay: Negative inotropic activity against potassium-induced contraction in guinea pig left atrium assessed as decrease in developed tension
Assay type: functional, tissue-based
Details: Cavia porcellus, Cardiac atrium

| Compound | EC50 [nM] |
| --- | --- |
| CC(=O)Nc1ccc(C(=O)NC[C@@H]2CCCN3CCCC[C@H]23)cc1 | 56 |

Organism: Cavia porcellus
Assay: Agonist activity at muscarinic M2 receptor in guinea pig left atrium assessed as negative ionotropic activity in presence of 1 uM atropine
Assay type: functional, tissue-based
Details: Cardiac atrium
In short: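 Isolated guinea-pig left atria electrically driven at 1 Hz; contractile force (inotropy) recorded. Potency values derived by probit analysis (Litchfield and Wilcoxon).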

| Compound | inhibition |
| --- | --- |
| CN1[C@@H]2CC[C@H]1C[C@@H](OC(=O)C(CO)c1ccccc1)C2 (stereo partly specified) | inactive |
